Results from ChEMBL document CHEMBL5346966, “Discovery and Characterization of PROTACs Targeting Tissue Transglutaminase (TG2)” (J Med Chem, 2023).
Calls of active or inactive are those of the source.

How the values were obtained:
OVCAR-5 [1] = test: Inhibition of cell migration in human OVCAR-5 cells at 10 uM incubated for 18 hrs by crystal violet staining based wound healing assay; format: functional
[2] = biological target: T1, Protein-glutamine gamma-glutamyltransferase (Homo sapiens) (UniProt P21980); test: Induction of TG2 degradation in human SK-OV-3 cells assessed as reduction in TG2 level at 0.1 to 10 uM measured after 6 hrs by Western blot analysis; format: cell-based; conditions: dose 0.1-10 µM
T1 sequence (whole entry): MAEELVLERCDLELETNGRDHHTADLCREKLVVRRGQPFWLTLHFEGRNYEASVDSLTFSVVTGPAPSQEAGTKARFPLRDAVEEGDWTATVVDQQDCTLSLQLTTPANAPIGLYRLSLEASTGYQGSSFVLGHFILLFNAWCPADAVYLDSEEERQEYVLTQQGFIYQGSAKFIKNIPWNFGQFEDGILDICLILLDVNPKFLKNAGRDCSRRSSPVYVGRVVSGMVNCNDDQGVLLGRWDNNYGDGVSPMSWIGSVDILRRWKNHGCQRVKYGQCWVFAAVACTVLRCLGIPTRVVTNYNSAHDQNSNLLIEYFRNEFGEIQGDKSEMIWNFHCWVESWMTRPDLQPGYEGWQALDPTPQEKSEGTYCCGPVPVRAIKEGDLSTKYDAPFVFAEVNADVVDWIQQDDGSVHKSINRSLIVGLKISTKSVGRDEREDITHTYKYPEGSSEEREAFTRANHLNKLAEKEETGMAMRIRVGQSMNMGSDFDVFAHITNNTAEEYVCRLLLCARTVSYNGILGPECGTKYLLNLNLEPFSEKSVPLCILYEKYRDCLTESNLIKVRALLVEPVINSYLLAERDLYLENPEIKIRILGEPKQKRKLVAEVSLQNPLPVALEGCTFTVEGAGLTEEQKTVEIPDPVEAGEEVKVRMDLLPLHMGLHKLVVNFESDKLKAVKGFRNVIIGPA

SK-OV-3 [3] = test: Inhibition of cell adhesion to fibronectin in human SK-OV-3 cells at 10 uM incubated for 6 hrs by CCK-8 assay; format: functional, cell-based
Method in brief: (§1)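 Wells coated for 1 h with 10 μg/mL fibronectin in PBS. After PBS wash, attached cells counted by CCK-8 absorbance at […]. n = 3.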

SK-OV-3 [4] = test: Inhibition of cell migration in human SK-OV-3 cells at 10 uM incubated for 18 hrs by crystal violet staining based wound healing assay; format: functional
OVCAR-5 [5] = test: Inhibition of cell adhesion to fibronectin in human OVCAR-5 cells at 10 uM incubated for 6 hrs by CCK-8 assay; format: functional, cell-based; method in brief: as §1
SK-OV-3 [6] = test: Inhibition of cell migration in human SK-OV-3 cells at 10 uM incubated for 18 hrs by crystal violet staining based transwell migration assay; format: functional
Method in brief: (§2)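 Transwell migration through 8 μm pores: 15,000 OVCAR5 or SKOV3 cells in serum-free medium with compound or control in upper chamber, 10% serum below. After 18 h, migrated cells fixed in 4% PFA, stained with crystal violet and counted at 40×. n = 3.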

OVCAR-5 [7] = test: Inhibition of cell migration in human OVCAR-5 cells at 10 uM incubated for 18 hrs by crystal violet staining based transwell migration assay; format: functional; method in brief: as §2
[8] = biological target: T1, Protein-glutamine gamma-glutamyltransferase (Homo sapiens); test: Induction of TG2 degradation in human OVCAR-5 cells assessed as reduction in TG2 level at 0.1 to 10 uM measured after 6 hrs by Western blot analysis; format: cell-based; conditions: dose 0.1-10 µM
Method in brief: (§3)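 Cells on 6 cm dishes treated for 6 or 24 h; OVCAR5 at 0.1, 1 and 10 μM, SKOV3 at 1 and 10 μM; DMSO control. RIPA lysates quantified by Bradford, then western blot with anti-TG2 and GAPDH antibodies (1:1000, overnight 4 °C). Bands quantified by densitometry; n = 3.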

[9] = biological target: T1, Protein-glutamine gamma-glutamyltransferase (Homo sapiens); test: Induction of TG2 degradation in human OVCAR-5 cells assessed as reduction in TG2 level at 0.1 to 10 uM measured after 24 hrs by Western blot analysis; format: cell-based; conditions: dose 0.1-10 µM; method in brief: as §3
SK-OV-3 [10] = test: Cytotoxicity against human SK-OV-3 cells assessed as cell death at 0.1 to 30 uM treated every 6 to 8 hrs for 5 days by CCK-8 assay; format: functional, cell-based; conditions: dose 0.1-30 µM, time 5.0 day
Method in brief: (§4)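 OVCAR5 and SKOV3 cells in 96-well plates given compound at 0.1, 0.3, 1, 3, 10 or 30 μM, redosed every 6–8 h over 5 days. Viable cells measured by CCK-8 absorbance at […]. n = 3.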

[11] = biological target: T1, Protein-glutamine gamma-glutamyltransferase (Homo sapiens); test: Induction of TG2 degradation in human OVCAR-5 cells assessed as reduction in TG2 level at 10 uM incubated for 6 hrs in presence of VHL-L by Western blot analysis; format: cell-based
Method in brief: (§5)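 OVCAR5 or SKOV3 cells treated for 6 h with compound at 10 μM plus 10 μM VHL ligand as competitor. TG2 measured by western blot with densitometry against control. n = 3.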

[12] = biological target: T1, Protein-glutamine gamma-glutamyltransferase (Homo sapiens); test: Induction of TG2 degradation in human SK-OV-3 cells assessed as reduction of TG2 level treated every 6 to 8 hrs for 24 hrs by Western blot analysis; format: cell-based; conditions: dose 1-10 µM
Method in brief: (§6)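 OVCAR5 or SKOV3 cells given compound at 1 or 10 μM, redosed every 6–8 h over 24 h. TG2 measured at 24 h by western blot of RIPA lysates.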

[13] = biological target: T1, Protein-glutamine gamma-glutamyltransferase (Homo sapiens); test: Induction of TG2 degradation in human SK-OV-3 cells assessed as maximal degradation at 10 to 30 uM measured after 6 hrs by Western blot analysis; format: cell-based; conditions: dose 10-30 µM
Method in brief: (§7)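 SKOV3 cells treated with 0.1, 0.3, 1, 3, 10 or 30 μM for 0, 2, 6, 12 and 24 h. TG2 measured by western blot of RIPA lysates with GAPDH reprobe after stripping, followed by densitometry. n = 3 experimental replicates.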

[14] = biological target: T1, Protein-glutamine gamma-glutamyltransferase (Homo sapiens); test: Induction of TG2 degradation in human SK-OV-3 cells assessed as reduction of TG2 level at 1 to 10 uM measured after 12 hrs by Western blot analysis; format: cell-based; conditions: dose 1-10 µM, time 24.0 hrs, in the assay text read “24 hrs” for “12 hrs”; method in brief: as §7
[15] = biological target: T1, Protein-glutamine gamma-glutamyltransferase (Homo sapiens); test: Induction of TG2 degradation in human SK-OV-3 cells assessed as reduction of TG2 level at 10 uM incubated for 6 hrs followed by MG132 addition and measured after 8 hrs by Western blot analysis; format: cell-based; conditions: time 14.0 hrs
Method in brief: (§8)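 Proteasome dependence checked in OVCAR5 or SKOV3 cells: compound at 10 μM for 6 h, with MG132 at 20 μM for 8 h. TG2 measured by western blot, and band intensity expressed relative to DMSO control. n = 3.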

OVCAR-5 [16] = test: Cytotoxicity against human OVCAR-5 cells assessed as cell death at 0.1 to 30 uM treated every 6 to 8 hrs for 5 days; format: functional, cell-based; conditions: dose 0.1-30 µM, time 5.0 day; method in brief: as §4
[17] = biological target: T1, Protein-glutamine gamma-glutamyltransferase (Homo sapiens); test: Induction of TG2 degradation in human SK-OV-3 cells assessed as reduction in TG2 level measured after 2 to 12 hrs by Western blot analysis; format: cell-based; conditions: dose 0.1-30 µM, time 2-12 hrs; method in brief: as §7
[18] = biological target: T1, Protein-glutamine gamma-glutamyltransferase (Homo sapiens); test: Induction of TG2 degradation in human SK-OV-3 cells assessed as reduction in TG2 level at 0.1 to 10 uM measured after 24 hrs by Western blot analysis; format: cell-based; conditions: dose 0.1-10 µM
[19] = biological target: T1, Protein-glutamine gamma-glutamyltransferase (Homo sapiens); test: Induction of TG2 degradation in human OVCAR-5 cells assessed as reduction of TG2 level at 1 to 10 uM measured after 24 hrs by Western blot analysis; conditions: dose 1-10 µM
[20] = biological target: T1, Protein-glutamine gamma-glutamyltransferase (Homo sapiens); test: Induction of TG2 degradation in human SK-OV-3 cells assessed as reduction in TG2 level measured within 6 hrs by Western blot analysis; format: cell-based; conditions: dose 0.1-10 µM
[21] = biological target: T1, Protein-glutamine gamma-glutamyltransferase (Homo sapiens); test: Induction of TG2 degradation in human OVCAR-5 cells assessed as reduction in TG2 level at 10 uM incubated for 6 hrs followed by MG132 addition and measured after 8 hrs by Western blot analysis; format: cell-based; conditions: time 14.0 hrs; method in brief: as §8
[22] = biological target: T1, Protein-glutamine gamma-glutamyltransferase (Homo sapiens); test: Induction of TG2 degradation in human SK-OV-3 cells assessed as reduction in TG2 level at 0.1 to 30 uM by Western blot analysis; format: cell-based; conditions: dose 0.1-30 µM, time 2-12 hrs, TDE = time-dependent effect; method in brief: as §7
[23] = biological target: T1, Protein-glutamine gamma-glutamyltransferase (Homo sapiens); test: Induction of TG2 degradation in human OVCAR-5 cells assessed as reduction in TG2 level measured within 6 hrs by Western blot analysis; format: cell-based; conditions: dose 0.1-10 µM
[24] = biological target: T1, Protein-glutamine gamma-glutamyltransferase (Homo sapiens); test: Potency index, ratio of MT4 KD to test compound KD for binding affinity to TG2 (unknown origin) assessed as dissociation constant at 30 degree C by isothermal titration calorimetry
[25] = biological target: T1, Protein-glutamine gamma-glutamyltransferase (Homo sapiens); test: Induction of TG2 degradation in human SK-OV-3 cells assessed as reduction in TG2 level at 10 uM incubated for 6 hrs in presence of VHL-L by Western blot analysis; format: cell-based; method in brief: as §5
[26] = biological target: T1, Protein-glutamine gamma-glutamyltransferase (Homo sapiens); test: Induction of TG2 degradation in human OVCAR-5 cells assessed as reduction of TG2 level treated every 6 to 8 hrs for 24 hrs by Western blot analysis; format: cell-based; conditions: dose 1-10 µM; method in brief: as §6
[27] = biological target: T2, Protein-glutamine gamma-glutamyltransferase (Homo sapiens, UniProt P21980); test: Binding affinity to TG2 (unknown origin) assessed as dissociation constant at 30 degree C by isothermal titration calorimetry
T2 sequence (P21980 whole entry): T1 sequence (whole entry)

Cc1cc(N(C)CCOCCC(=O)N[C@H](C(=O)N2C[C@@H](O)C[C@H]2C(=O)NCc2ccc(-c3scnc3C)cc2)C(C)(C)C)nc(Nc2ccc(NC(=O)Cc3ccccc3)cc2)n1
inactive: inhibition (OVCAR-5 [1]) | Activity [2] | inhibition (SK-OV-3 [3]) | inhibition (SK-OV-3 [4]) | inhibition (OVCAR-5 [5]) | inhibition (SK-OV-3 [6]) | inhibition (OVCAR-5 [7]) | Activity [8]

Cc1cc(N(C)CCOCCOCCOCCOCCOCCC(=O)N[C@H](C(=O)N2C[C@H](O)C[C@H]2C(=O)NCc2ccc(-c3scnc3C)cc2)C(C)(C)C)nc(Nc2ccc(NC(=O)Cc3ccccc3)cc2)n1
inactive: Activity [9] | Activity (SK-OV-3 [10]) | Activity [11] | Activity [14] | Activity [15] | Activity (OVCAR-5 [16]) | Activity [18] | Activity [19] | Activity [21] | Activity [25]
active: inhibition (OVCAR-5 [1]) | Activity [12] | Activity [13] | Activity [17] Dose-Dependent Effect | inhibition (SK-OV-3 [3]) | Activity [20] Dose-Dependent Effect | Activity [22] Tde | Activity [23] Dose-Dependent Effect | inhibition (SK-OV-3 [4]) | inhibition (OVCAR-5 [5]) | Activity [26] | inhibition (SK-OV-3 [6]) | inhibition (OVCAR-5 [7])
8.8: Ratio [24]

Cc1cc(N(C)CCOCCC(=O)N[C@H](C(=O)N2C[C@H](O)C[C@H]2C(=O)NCc2ccc(-c3scnc3C)cc2)C(C)(C)C)nc(Nc2ccc(NC(=O)Cc3ccccc3)cc2)n1
inactive: Activity [9] | Activity (SK-OV-3 [10]) | Activity [11] | Activity [14] | Activity [15] | Activity (OVCAR-5 [16]) | Activity [18] | Activity [19] | Activity [21] | Activity [25]
> 100 µM: Kd [27]
> 12.8: Ratio [24]
active: inhibition (OVCAR-5 [1]) | Activity [12] | Activity [13] | Activity [17] Dose-Dependent Effect | inhibition (SK-OV-3 [3]) | Activity [20] Dose-Dependent Effect | Activity [22] Tde | Activity [23] Dose-Dependent Effect | inhibition (SK-OV-3 [4]) | inhibition (OVCAR-5 [5]) | Activity [26] | inhibition (SK-OV-3 [6]) | inhibition (OVCAR-5 [7])

Cc1cc(N(C)CCOCCOCCOCCOCCOCCC(=O)N[C@H](C(=O)N2C[C@@H](O)C[C@H]2C(=O)NCc2ccc(-c3scnc3C)cc2)C(C)(C)C)nc(Nc2ccc(NC(=O)Cc3ccccc3)cc2)n1
inactive: inhibition (OVCAR-5 [1]) | Activity [2] | inhibition (SK-OV-3 [3]) | inhibition (SK-OV-3 [4]) | inhibition (OVCAR-5 [5]) | inhibition (SK-OV-3 [6]) | inhibition (OVCAR-5 [7]) | Activity [8]
